Measurements from article PMC13170702 (Nuclear medicine and biology, 2025).

Test: whole-body PET-MR biodistribution and TIAC determination
Format: in vivo, human
In short: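 Tracer 70.3–355 MBq was given as an i.v. bolus; whole-body PET-MR used 6 bed positions. WB1–WB5 ran 0–34 min (1 min/bed), WB6–7 35–60 min (2 min/bed), WB8 80–104 min and WB9 180–214 min (4 min/bed). Voiding and water were allowed in breaks. SUV was read from AMIDE VOIs at early times (<1 h). Decay-corrected %IA per organ VOI over time was fitted by the exponential model (OLINDA/EXM 1.1) for TIACs.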

SUV, brain and spinal tissues (27–34 min after injection): > 1
SUV, major organs, CNS and peripheral tissues (27–34 min after injection): > 1
TIAC, Brain (F1 (189 MBq)): 0.084 MBq-h/MBq
TIAC, Gallbladder wall (F1 (189 MBq)): 0.0031 MBq-h/MBq
TIAC, Heart contents (F1 (189 MBq)): 0.00463 MBq-h/MBq
TIAC, Heart wall (F1 (189 MBq)): 0.0155 MBq-h/MBq
TIAC, Kidneys (F1 (189 MBq)): 0.25 MBq-h/MBq
TIAC, Liver (F1 (189 MBq)): 0.209 MBq-h/MBq
TIAC, Lungs (F1 (189 MBq)): 0.274 MBq-h/MBq
TIAC, Pancreas (F1 (189 MBq)): 0.00899 MBq-h/MBq
TIAC, Remainder (F1 (189 MBq)): 1.28 MBq-h/MBq
TIAC, Small intestine (F1 (189 MBq)): 0.0843 MBq-h/MBq
TIAC, Spleen (F1 (189 MBq)): 0.0284 MBq-h/MBq
TIAC, Thymus (F1 (189 MBq)): 0.00372 MBq-h/MBq
TIAC, Thyroid (F1 (189 MBq)): 0.00052 MBq-h/MBq
TIAC, Urinary bladder contents (F1 (189 MBq)): 0.138 MBq-h/MBq
TIAC, Uterus/Uterine wall (F1 (189 MBq)): 0.00432 MBq-h/MBq
TIAC, Brain (F2, no voiding (355 MBq)): 0.075 MBq-h/MBq
TIAC, Gallbladder wall (F2, no voiding (355 MBq)): 0.00204 MBq-h/MBq
TIAC, Heart contents (F2, no voiding (355 MBq)): 0.00054 MBq-h/MBq
TIAC, Heart wall (F2, no voiding (355 MBq)): 0.0118 MBq-h/MBq
TIAC, Kidneys (F2, no voiding (355 MBq)): 0.391 MBq-h/MBq
TIAC, Liver (F2, no voiding (355 MBq)): 0.202 MBq-h/MBq
TIAC, Lungs (F2, no voiding (355 MBq)): 0.31 MBq-h/MBq
TIAC, Pancreas (F2, no voiding (355 MBq)): 0.00377 MBq-h/MBq
TIAC, Small intestine (F2, no voiding (355 MBq)): 0.0474 MBq-h/MBq
TIAC, Spleen (F2, no voiding (355 MBq)): 0.00188 MBq-h/MBq
TIAC, Thymus (F2, no voiding (355 MBq)): 0.00178 MBq-h/MBq
TIAC, Thyroid (F2, no voiding (355 MBq)): 0.0047 MBq-h/MBq
TIAC, Urinary bladder contents (F2, no voiding (355 MBq)): 0.127 MBq-h/MBq
TIAC, Uterus/Uterine wall (F2, no voiding (355 MBq)): 0.0564 MBq-h/MBq
TIAC, Brain (F3 (117 MBq)): 0.0606 MBq-h/MBq
TIAC, Gallbladder wall (F3 (117 MBq)): 0.00328 MBq-h/MBq
TIAC, Heart contents (F3 (117 MBq)): 0.00112 MBq-h/MBq
TIAC, Heart wall (F3 (117 MBq)): 0.0131 MBq-h/MBq
TIAC, Kidneys (F3 (117 MBq)): 0.266 MBq-h/MBq
TIAC, Liver (F3 (117 MBq)): 0.262 MBq-h/MBq
TIAC, Lungs (F3 (117 MBq)): 0.186 MBq-h/MBq
TIAC, Pancreas (F3 (117 MBq)): 0.00504 MBq-h/MBq
TIAC, Remainder (F3 (117 MBq)): 1.44 MBq-h/MBq
TIAC, Small intestine (F3 (117 MBq)): 0.0667 MBq-h/MBq
TIAC, Spleen (F3 (117 MBq)): 0.011 MBq-h/MBq
TIAC, Thymus (F3 (117 MBq)): 0.00146 MBq-h/MBq
TIAC, Thyroid (F3 (117 MBq)): 0.00131 MBq-h/MBq
TIAC, Urinary bladder contents (F3 (117 MBq)): 0.00659 MBq-h/MBq
TIAC, Uterus/Uterine wall (F3 (117 MBq)): 0.0115 MBq-h/MBq
TIAC, Brain (F4 (167 MBq)): 0.0781 MBq-h/MBq
TIAC, Gallbladder wall (F4 (167 MBq)): 0.00062 MBq-h/MBq
TIAC, Heart contents (F4 (167 MBq)): 0.0015 MBq-h/MBq
TIAC, Heart wall (F4 (167 MBq)): 0.0212 MBq-h/MBq
TIAC, Kidneys (F4 (167 MBq)): 0.245 MBq-h/MBq
TIAC, Liver (F4 (167 MBq)): 0.192 MBq-h/MBq
TIAC, Lungs (F4 (167 MBq)): 0.231 MBq-h/MBq
TIAC, Pancreas (F4 (167 MBq)): 0.0053 MBq-h/MBq
TIAC, Remainder (F4 (167 MBq)): 1.22 MBq-h/MBq
TIAC, Small intestine (F4 (167 MBq)): 0.126 MBq-h/MBq
TIAC, Spleen (F4 (167 MBq)): 0.0057 MBq-h/MBq
TIAC, Thymus (F4 (167 MBq)): 0.0021 MBq-h/MBq
TIAC, Thyroid (F4 (167 MBq)): 0.0009 MBq-h/MBq
TIAC, Urinary bladder contents (F4 (167 MBq)): 0.0319 MBq-h/MBq
TIAC, Uterus/Uterine wall (F4 (167 MBq)): 0.0133 MBq-h/MBq
TIAC, Brain (M1 (326 MBq)): 0.0947 MBq-h/MBq
TIAC, Gallbladder wall (M1 (326 MBq)): 0.00525 MBq-h/MBq
Compound: COC(=O)[C@@H](N)CC(=O)Nc1ccc2c(c1)Cc1cc([18F])ccc1-2 [[^18F]RP-115, methyl N^4-(7-[^18F]fluoro-9H-fluoren-2-yl)asparaginate]
